MC4R barr agon = activates human MC4R beta-arrestin recruitment; P32245; U2OS MC4R beta-arrestin complementation, luminescence; percent of melanotan II response, DMSO zero; 360,000 tested, 0.98% active; activation, % at 8.9 µM; AID 540308;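 active = activation above a per-plate cutoff, the mean activation of sample wells on that plate plus 3 SD, cut at about 8% in these data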
Target sequence (P32245 whole entry, looked up): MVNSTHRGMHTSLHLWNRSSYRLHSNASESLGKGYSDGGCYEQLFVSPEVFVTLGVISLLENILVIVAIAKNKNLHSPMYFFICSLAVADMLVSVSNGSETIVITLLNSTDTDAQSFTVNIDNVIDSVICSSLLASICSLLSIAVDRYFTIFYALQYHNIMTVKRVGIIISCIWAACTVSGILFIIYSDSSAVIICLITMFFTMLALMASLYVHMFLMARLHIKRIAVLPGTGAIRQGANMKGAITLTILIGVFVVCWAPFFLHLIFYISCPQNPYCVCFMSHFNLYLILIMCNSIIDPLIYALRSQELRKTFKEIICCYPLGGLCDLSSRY
MC4R antag cAMP = blocks human MC4R cAMP signaling | inhibition, % at 6.5 µM | MC4R-expressing cells, MTII-stimulated cAMP, LANCE TR-FRET | 360,000 tested, 0.48% active | AID 540295 | P32245;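 active = inhibition above its plate's cutoff, the mean of tested wells on that plate plus 3 SD, cut at about 29% in these data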;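 note: 0% = Melanotan II alone and 100% = Melanotan II plus saturating MCL0020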
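Assay system: human MC4R-expressing U2OS cells; reagent: Melanotan II stimulation of cells; dosing: 6.5 µM single dose; timing: compound 30 min, challenge 1 h, detection 1 h; signal: TR-FRET cAMP assay; replicates: one well per compound, no replicates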
MOR-DOR inv ag = inverse agonist of human OPRM1-OPRD1 heterodimerization; P35372+P41143; cell-based MOR-DOR heterodimer luminescence, inverse agonism; inhibition, % at 9.3 µM; 340,000 tested, 0.21% active; in the data active = inhibition above about 22%, passing the limit was not always enough;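 note: 0% = cells with DMSO and 100% = wells without cells with DMSO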
MOR-DOR ag = agonists of human mu-delta opioid receptor heterodimerization | activation, % at 9.3 µM | 340,000 tested, 0.3% active | AID 504326 | P35372+P41143 | cells, OPRM1-OPRD1 heterodimerization, luminescence; in the data active = activation above about 18%;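 note: 0% = vehicle-treated cells and 100% = reference agonist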
HTR5A ag ctr = HTR5A agonism, opioid heterodimer counter-screen. P47898. HTR5A agonist assay, luminescence, cell-based. activation, % at 9.3 µM. 340,000 tested, 0.61% active; in the data active = activation mostly above about 9.5%, no sharp cut-off; inactive = mostly below about 7.6%;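 note: 0% = cells with vehicle only and 100% = reference agonist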
HTR5A inv ctr = inverse agonist of human HTR5A in OPRM1-OPRD1 counter-screen. HTR5A cell line, luminescence, inverse agonism. inhibition, % at 9.3 µM. 340,000 tested, 0.083% active. AID 504634; in the data active = inhibition mostly above about 23%, no sharp cut-off; inactive = mostly below about 18%;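 note: 0% = cells with DMSO and 100% = no-cell wells with DMSO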
Active calls of the source: *; / = no result given. Most compounds without a hit are left out; they make up all but 2.4% or so of the library.

SMILES | MC4R barr agon | MC4R antag cAMP | MOR-DOR inv ag | MOR-DOR ag | HTR5A ag ctr | HTR5A inv ctr
COc1cccc(N(C(=O)CCl)C(C(=O)NCCc2ccccc2)c2cccs2)c1 (stereo not drawn) | 3 | 5 | -362 | 68* | 61* | -75
COc1ccc(NC(=O)c2ccc(NCCN3C(=O)CCC3=O)c([N+](=O)[O-])c2)cc1 | -4 | 1 | 9 | -2 | 0 | 6
O=C(CCl)N=c1sccn1Cc1cccc2ccccc12 | 7 | 14 | -396 | 74* | 73* | -21
CCN(CC)S(=O)(=O)c1ccc(C(=O)Nc2cccc(C)c2)cc1 | -1 | 16 | -6 | 1 | 2 | 0
Cc1csc(SCC(=O)N(C)c2c(N)n(Cc3ccccc3)c(=O)[nH]c2=O)n1 | 0 | -2 | 10 | -2 | 12* | -32
N#CC(C#N)=C1C=CC=CN1/C(=C\c1ccco1)C(=O)c1ccc(Br)cc1 | -4 | 28 | 29* | -5 | -2 | -4
[O-][n+]1onc2c1CCc1c-2nn(-c2ccccc2Cl)[n+]1[O-] | 5 | 37* | 8 | -1 | 0 | 19
COc1ccc(CCNS(=O)(=O)c2ccc3c(c2)NC(=O)CS3)cc1OC | -2 | 17 | 10 | -2 | 11* | 0
CCN(CC)c1ccc(/C=N\NC(=O)c2cccc3cc[nH]c23)cc1 | 0 | -22 | 23 | -5 | 1 | 9
COc1ccc(CN(CC(=O)NCc2ccccc2)C(=O)CCC(=O)Nc2cc(C)ccn2)cc1 | -1 | 12 | 7 | -1 | -2 | -6
Cc1cc(OCCn2ccnc2)cc(C)c1Cl | -1 | -6 | 14 | -3 | -1 | 3
Cc1cccc(N2CCN(S(=O)(=O)c3ccc4c(c3)NC(=O)CS4)CC2)c1C | 2 | 2 | -56 | 11 | 12* | -15
Cc1ccc(S(=O)(=O)N2CCC(C(=O)NC3CC(C)(C)NC(C)(C)C3)CC2)cc1 | -3 | 3 | 12 | -2 | 3 | -10
CCc1nc(NCCC(C)C)c2nnn(Cc3ccccc3)c2n1 | 8.9* | 5 | -57 | 12 | 2 | -8
C=CCOc1cccc(C(=O)/C=C2/C(=O)Nc3ccccc32)c1 | 0 | -9 | 11 | -2 | 4 | -15
Cc1ccc(Cl)cc1N1CCN(C(=O)c2noc(C(C)C)c2[N+](=O)[O-])CC1 | 1 | 9 | -276 | 52* | 42* | -172
O=C(CCc1nc2ccccc2s1)NCc1ccccc1F | 1 | -5 | 1 | 0 | 3 | 21
O=C(COC(=O)CNC(=O)c1sc2ccccc2c1Cl)NC1CCS(=O)(=O)C1 (stereo not drawn) | 0 | 8 | 10 | -1 | -3 | -1
NC(COCc1ccccc1)c1csc(Nc2nncc3ccccc23)n1 (stereo not drawn) | 6 | 0 | / | / | / | /
CCOC(=O)C1=C(O)/C(=C/c2ccc(CNC(=O)C(=O)Nc3ccc(C)cc3)o2)N=C1C | 1 | 8 | -2 | 0 | 14* | -6
COC(C[C@@H]1O[C@H]1[C@@H](O)COCc1ccccc1)OC | 0 | 0 | 4 | -1 | -1 | -25
O=C(CCc1ccccc1)N=C1SC2CS(=O)(=O)CC2N1Cc1ccccc1 (stereo not drawn) | 8.9* | 9 | -2 | 0 | 2 | -20
C#CCOCCOCCOCCNc1nc(N2CCN(C(=O)CCCCCCCCCCNC(=O)[C@H](CO)n3cc(CCCSC)nn3)CC2)nc(N2CCN(C(=O)CCCCCCCCCCNC(=O)[C@H](CO)n3cc(CCCSC)nn3)CC2)n1 | -3 | 7 | 24 | -4 | 1 | -3
CCn1c(=O)cc(OCC(=O)NCCc2cccc(C)c2)c2ccccc21 | -1 | 11 | 5 | -1 | 12* | -32
COc1ccc(C(CCNC(C)c2ccccc2)C(C)C)cc1 (stereo not drawn) | 0 | 3 | / | / | / | /
SMILES | MC4R barr agon | MC4R antag cAMP | MOR-DOR inv ag | MOR-DOR ag | HTR5A ag ctr | HTR5A inv ctr
Cc1cc2nc3c(c(C(F)(F)F)n2n1)CCCC3 | 1 | 8 | 10 | -2 | 1 | -3
CC1=CC2C(C(O)CC3(C)C2CC(C)C32OCOC23COCO3)C2(C)C/C(=C\O)C(=O)C=C12 (stereo not drawn) | 29* | 26 | -112 | 26* | 31* | -120
O=C(NNC(=O)c1ccc2nc[nH]c2c1)c1ccccc1 | 0 | 2 | 0 | 0 | 6 | -16
C#CCOCCOCCOCCNc1nc(N2CCN(C(=O)CCCCCCCCCCNC(=O)[C@@H](CCSC)n3cc(CCO)nn3)CC2)nc(N2CCN(C(=O)CCCCCCCCCCNC(=O)[C@H]([C@@H](C)CC)n3cc(CCCCN=C(N)N)nn3)CC2)n1 | 2 | 41* | -28 | 5 | -2 | -1
NC(CCc1ccccc1)c1csc(NC(=O)NCC2CCCCC2)n1 (stereo not drawn) | 8.7* | 3 | / | / | / | /
CCOc1ccc2ncc(C(=O)c3ccc(OC)cc3)c(N3CCN(CC)CC3)c2c1 | 0 | 10 | -8 | 2 | -1 | 3
O=C(NC(=S)Nc1ccc2oc(=O)ccc2c1)c1cccc(F)c1 | -3 | 4 | 17 | -3 | -1 | 4
COc1ccc(NC(=O)/C(C#N)=C\c2ccc(Br)o2)cc1 | 3 | 1 | -5 | 1 | 2 | -13
CCN(CC)S(=O)(=O)c1ccc(NC(=O)COc2c(OC)cccc2OC)cc1 | 0 | 11 | 2 | 0 | 13* | 3
Cc1cc(/C=N/n2cnnc2)c(C)n1-c1ccc(Cl)cc1 | 1 | -6 | 16 | -3 | 6 | -16
COc1ccc(C(=O)NCCc2cc3ccc(C)c(C)c3[nH]c2=O)cc1OC | 1 | 0 | 11 | -2 | 2 | -1
COc1ccc(-c2cc(CCCC(=O)NCc3ccccn3)no2)cc1 | -1 | 4 | 12 | -2 | 3 | -19
CCOC(=O)c1sc(NC(=O)CN(CC(C)C)CC(C)C)c(C(=O)OCC)c1C | 0 | 6 | -2 | 0 | 13* | -34
COc1ccccc1/C=C\C=N\n1c(-c2ccc(Cl)cc2)n[nH]c1=S | 8.9* | 8 | -12 | 2 | 1 | 1
CCCCN1CC(O)=C(c2nc(-c3ccc(Br)cc3)cs2)C1=N | 1 | 14 | 9 | -2 | -4 | 11
COC(=O)CN(C)C(=O)CC1C(=O)NCCN1CC(C)(C)C (stereo not drawn) | 4 | 6 | -10 | 1 | 13* | -14
CCN(CC)S(=O)(=O)c1ccc(C)c(NC(=O)COC(=O)C=C(C)C)c1 | 2 | -2 | 12 | -2 | 5 | -1
O=C(CCc1nc2sc3c(c2c(=O)[nH]1)CCCC3)Nc1cccc(Cl)c1 | 8.3* | -1 | -14 | 2 | 3 | 8
O=C(O)[C@H](Cc1ccccc1)NC(=O)N1CCN(c2cccc(C(F)(F)F)c2)CC1 | -3 | 0 | 3 | -1 | -1 | 2
CCc1nnc(NC(=O)CSc2nnc3nc(C)cc(C)n23)s1 | 1 | 20 | -9 | 1 | 0 | -19
CC1(C)Oc2ccc3ccc(=O)oc3c2/C(=C/O)C1=O | 0 | -2 | 5 | -1 | 14* | -11
COc1ccc(/C=C2/SC(=S)N(CCC(=O)N3CCN(C)CC3)C2=O)cc1 | 0 | -9 | -22 | 3 | 14* | -20

Assay outcomes deposited in PubChem by The Scripps Research Institute Molecular Screening Center.
